Source: the RNAGym collection of RNA variant scans (doi:10.1101/gad.245936.114)
This sample holds only a part of the variants without activity.

B1: tRNA (parent)
chain: CUCUCGGUAGCCAAGUUGGUUUAAGGCGCAAGACUUUAAUUUAUCACUACGAAAUCUUGAGAUCGGGCGUUCGACUCGCCCCCGGGAGAUUUUUUCCUCGAGCAA

Variants of: B1
Experiment: nonsense suppression (GFP-seq) (ratio to wild type); higher = more function; SUP4oc tRNA, yeast GFP reporter sort-seq
In short: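 To measure nonsense suppression, tRNA variants from a library carrying ~3% random mutations were integrated into the yeast genome alongside RFP and a GFP ochre reporter under galactose control. Growth took place in raffinose/galactose medium supplemented with 80 mg/L adenine, followed by sorting into GFP/RFP bins and Illumina sequencing of each bin (phred ≥30). For each variant with ≥100 reads and ≥30 cells, the bin median GFP/RFP values were weighted by its estimated cell share per bin and referenced to the unmutated parent tRNA.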
With CUCUCGGUAGCCAAGUUGGUUUAACGCGCAAGACUUUAAUUUAUCACUACGAAAUCUUGAGAUCGGGCGUUCGACUUGCGCCCGGGAGAUUUUUUCCUCGAGCAA [G25C C77U C80G] the nonsense suppression was at most 0.026.
Variant CUCUCGGUAGCCAAGUUGGUUUAACGCGCAAGACUUUAAUUUAUCACUACGAAUUCUUGAGAUCGGGCGUUCGACUCGCCCCCGGGAGAUUUUUUCCUCGAGCAA [G25C A54U] has a nonsense suppression of 0.0708.
Work on CUCUCGGUAGCCAAGUUGGUUUAACGGGCAAGACUUUAAUUUAUCACUACGAAAUCUUGAGAUCGGGCGUUCGACUCGCCCCCGGGAGAUUUUUUCCUCGAGCAA [G25C C27G] yielded a nonsense suppression of at most 0.026.
CUCUCGGUAGCCAAGUUGGUUUAAGAAGCAAGACUUUAAUUUAUCACUACGAAAUCUUGAGAUCGGGCGUUCGACUCGCCCCCGGGAGAUUUUUUCCUCGAGCAA [G26A C27A] gave a nonsense suppression of at most 0.026.
Work on CUCUCGGUAGCCAAGUUGGUUUAAGAGGCAAGACUUUAAUUUAUCACUACGAAAUCUUGAGAUCGGGCGUUCGACUCGCCCCCGGGAGAUUUUUUCCUCGAGCAA [G26A C27G] yielded a nonsense suppression of at most 0.026.
CUCUCGGUAGCCAAGUUGGUUUAAAGCGCAAGACUUUAAUUUAUCACUACGAAAUCUUGAAAUCGGGCGUUCGACUCGCCCCCCGGAGAUUUUUUCCUCGAGCAA [G25A G61A G84C] showed a nonsense suppression of at most 0.026.
With CUCUCGGUAGCCAAGUUGGUUUAAAGCGCAAGACUUUAAUUUAUCACUACGAAAUCUUGAGAUCGGGCGUUCGAGUCACCCCCGGGAGAUUUUUUCCUCGAGCAA [G25A C75G G78A] the nonsense suppression was at most 0.026.
For CUCUCGGUAGCCAAGUUGGUUUAUGGCGCAAGACUUUAAUUUAUCACUACGAAAUCUUGAGAACGGGCGUUCGACUCGCCCCCGGGAGAUUUUUUCCUCGAGCAA [A24U U63A], the nonsense suppression was 0.119.
CUCUCGGUAGCCAAGUUGGUUUAUGGCGCAAGACUUUAAUUUAUCACUACGAAAUCUUGAGACCGGGCGUUCGACUCGCCCCCGGGAGAUUUUUUCCUCGAGCAA [A24U U63C] showed a nonsense suppression of 0.0344.
For CUCUCGGUAGCCAAGUUGGUUUAAAGCGCAAGACUUUAAUUUAUCACUACGAAAUGUUGAGAUCGGGCGUUCGACUCGUCCCCGGGAGAUUUUUUCCUCGAGCAA [G25A C56G C79U], the nonsense suppression was at most 0.026.
In the case of CUCUCGGUAGCCAAGUUGGUUUAAAGCGCAAGACUUUAAUUUAUCACUACGAAAUCUUCAGACCGGGCGUUCGACUCGCCCCCGGGAGAUUUUUUCCUCGAGCAA [G25A G59C U63C], the nonsense suppression is reported as at most 0.026.
Variant CUCUCGGUAGCCAAGUUGGUUUAAUGCGCAAGACUUUAAUUUAUCACUACGAAAUAUUGAGAUCGGGCGUUCGACUCGCCCCCGGUAGAUUUUUUCCUCGAGCAA [G25U C56A G86U] has a nonsense suppression of at most 0.026.
For CUCUCGGUAGCCAAGUUGGUUUAACGCGCAAGACUUUAAUUUAUCACUACGAAAUCUUGAGAUCGGGCGUUCGACUCGCCCCCGGGAGAUUUUUUCCUCGAGCAA [G25C], the nonsense suppression was 0.185.
For CUCUCGGUAGCCAAGUUGGUUUAAACCGCAAGACUUUAAUUUAUCACUACGAAAUCUUGAGAUCGGGCGUUCGACUCGCCCCCGGGAGAUUUUUUCCUCGAGCAA [G25A G26C], the nonsense suppression was at most 0.026.
For CUCUCGGUAGCCAAGUUGGUUUAAUGCUGAAGACUUUAAUUUAUCACUACGAAAUCUUGAGAUCGGGCGUUGGACUCGCCACCGGGAGAUUUUUUCCUCGAGCAA [G25U G28U C29G C72G C81A], the nonsense suppression was at most 0.026.
CUCUCGGUAGCCAAGUUGGUUUAAUGCGCAAGAUUUUAAUUUAUCACUACGAAAUCUUAAGAUCGGGCGUUCGACUCGCCCCCGGGAGAUUUUUUCCUCGAGCAA [G25U C34U G59A] gave a nonsense suppression of 1.15.
Variant CUCUCGGUAGCCAAGUUGGUUUAACGCGCGAGUCUUUAAUUUAUCACUACGAAAUCUUGAGAUCGGGCGUUCGACUCGCCCCCGGGAGAUUUUUUCCUCGAGCAA [G25C A30G A33U] has a nonsense suppression of at most 0.026.
CUCUCGGUAGCCAAGUUGGUUUAAUGCGCAAGACUUUAAUUUAUCACUACGAAUUCUUGAGAUCGGGCGUUCGACUCCCCCCCGGGAGAUUUUUUCCUCGAGCAA [G25U A54U G78C] gave a nonsense suppression of at most 0.026.
CUCUCGGUAGCCAAGUUGGUUUAAAGCGCAAGACUUUAAUUUAUCACUACGAAAUCUUGAGAUCGGGCGUUCAACUCGCCCCCGGGAGAUUUUUUCCUCGAGCAA [G25A G73A] showed a nonsense suppression of 0.0508.
Variant CUCUCGGUAGCCAAGUUGGUUUAACGCGCAAGACUUUAAUUUAUCACUACGAAAUCUUGAGAUCGGGUGUUCGACUCGCCCCCGGGAGAUUUUUUCCUCGAGCAA [G25C C68U] has a nonsense suppression of 0.031.
Work on CUCUCGGUAGCCAAGUUGGUUUAAUGCGCAAGACUUUAAUUUAUCACUACGAAAUCUUGAAAUCGGUCGUUCGACUCGCCCCCGGGAGAUUUUUUCCUCGAGCAA [G25U G61A G67U] yielded a nonsense suppression of at most 0.026.
Variant CUCUCGGUAGCCAAGUUGGUUUAAUGCGCAAGAAUUUAAUUUAUCACUACGAAAUCUUGAGAUCGGGCGUACGACACGCCCCCGGGAGAUUUUUUCCUCGAGCAA [G25U C34A U71A U76A] has a nonsense suppression of at most 0.026.
CUCUCGGUAGCCAAGUUGGUUUAACGCGCAAGACUUUAAUUUAUCACUACGAAAUCUUGAGAUCGGGCGUUCGACUCGCCCCCGGGAGUUUUUUUCCUCGAGCAA [G25C A89U] gave a nonsense suppression of at most 0.026.
CUCUCGGUAGCCAAGUUGGUUUAAGACGGGAGGCUUUAAUUUAUCACUACGAAAUCUUGAGAUCGGGCGUUCGACUCGCCCCCGGGAGAUUUUUUCCUCGAGCAA [G26A C29G A30G A33G] gave a nonsense suppression of at most 0.026.
Variant CUCUCGGUAGCCAAGUUGGUUUAUGGCGCAAGACUUUAAUUUAUCACUACGAAAUCUUGAGAUCGGGCGUUCGACUCGCCCCCGUGAGAUUUUUUCCUCGAGCAA [A24U G85U] has a nonsense suppression of 0.0597.
Work on CUCUCGGUAGCCAAGUUGGUUUAACGCGCAAGACUUUAAUUUAUCACUACGAAAUCUUGAGAUCGGGCGUUCGAAUCGCCCCCGGGAGAUUUUUUCCUCGAGCAA [G25C C75A] yielded a nonsense suppression of 0.826.
With CUCUCGGUAGCCAAGUUGGUUUAUGGCGCAAGACAUUAAUUUAUCACUACGAAAUCUUGAGAUCGGGCGUUCGACUCGCCCCCGGGAGAUUUUUUCCUCGAGCAA [A24U U35A] the nonsense suppression was at most 0.026.
